ChEMBL document CHEMBL4266043, “Nuclear Factor Erythroid 2-Related Factor 2 Activating Triterpenoid Saponins from Camellia japonica Roots” (J Nat Prod, 2018)
Calls of active or inactive are those of the source. No cut-off for these calls is given here.

Experiments:
Assay type in all cases: cell-based
[1] = system: HaCaT; test: Cytotoxicity against human HaCaT cells assessed as decrease in cell viability at 3.125 to 25 uM after 24 hrs by MTT assay
How it was run: (§1)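 MTT assay on HaCaT cells (RPMI 1640, 10% FBS, 37 °C, 5% CO2), plated overnight, then exposed 24 h to 3.125–25 μM. MTT (5 mg/mL solution) added for 2 h, medium removed, formazan dissolved in DMSO and read at 570 nm. Viability given as percent, mean ± SD of three independent experiments.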

[2] = target: T1, Nuclear factor erythroid 2-related factor 2 (Homo sapiens) (UniProt Q16236); test: Activation of Nrf2 in human HaCaT cells at 25 uM after 6 hrs by ARE-driven luciferase reporter gene assay relative to control
T1 sequence (whole entry): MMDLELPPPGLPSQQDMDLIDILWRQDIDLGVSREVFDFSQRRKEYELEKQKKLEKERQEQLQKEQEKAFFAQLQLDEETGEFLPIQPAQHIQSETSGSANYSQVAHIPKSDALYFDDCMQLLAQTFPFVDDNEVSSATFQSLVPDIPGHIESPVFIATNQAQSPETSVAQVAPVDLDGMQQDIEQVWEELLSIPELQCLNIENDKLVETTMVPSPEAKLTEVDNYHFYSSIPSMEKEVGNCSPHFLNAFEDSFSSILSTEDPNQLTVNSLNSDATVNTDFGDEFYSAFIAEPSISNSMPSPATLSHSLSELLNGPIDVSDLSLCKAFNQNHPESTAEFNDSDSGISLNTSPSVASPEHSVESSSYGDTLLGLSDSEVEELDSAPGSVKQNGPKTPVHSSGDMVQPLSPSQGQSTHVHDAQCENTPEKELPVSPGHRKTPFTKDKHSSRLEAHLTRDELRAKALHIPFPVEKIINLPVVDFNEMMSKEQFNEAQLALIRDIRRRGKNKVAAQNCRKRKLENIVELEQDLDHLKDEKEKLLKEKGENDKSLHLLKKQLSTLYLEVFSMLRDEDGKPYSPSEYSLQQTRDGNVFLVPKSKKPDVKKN
How it was run: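 Used HaCaT cells stably carrying 3xARE-luciferase, in RPMI 1640 with 10% FBS at 37 °C, 5% CO2, plated overnight. Exposure 6 h at 25 μM. Cells lysed in passive lysis buffer 15 min at room temperature. Luciferase read by kit and normalized to total protein, expressed versus vehicle. Mean ± SD from three independent experiments, t test.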

[3] = target: T1, Nuclear factor erythroid 2-related factor 2 (Homo sapiens); test: Activation of Nrf2 in human HaCaT cells assessed as increase in nuclear Nrf2 accumulation at 25 uM after 6 hrs by Western blot analysis
How it was run: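 HaCaT cells grown to 60−70% confluency, treated 6 h at 25 μM (vehicle DMSO 0.1%). Nuclear fraction obtained with M-PER lysis (10 min on ice), spin at 3000 rpm, pellet resuspended, sonicated, protein by BCA. 25 μg protein run on 10% SDS-PAGE, nitrocellulose transfer, milk block, anti-Nrf2 and histone H3 antibodies, HRP secondary, ECL detection.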

[4] = Cytotoxicity against human HaCaT cells assessed as cell viability at 25 uM after 24 hrs by MTT assay; conditions: read-out: Activity; how it was run: as §1

With `C/C=C(/C)C(=O)O[C@H]1[C@H](OC(=O)C(C)CC)[C@]2(CO)[C@H](OC(C)=O)C[C@]3(C)C(=CC[C@@H]4[C@@]5(C)CC[C@H](O[C@@H]6O[C@H](C(=O)O)[C@@H](O)[C@H](O[C@@H]7OC[C@H](O)[C@H](O[C@@H]8O[C@@H](C)[C@H](O)[C@@H](O)[C@H]8O)[C@H]7O)[C@H]6O)[C@@](C)(CO)[C@@H]5CC[C@]43C)[C@@H]2CC1(C)C` (stereo not given in full) as the compound, how does the Activity [1] read?
The Activity was “Non-Toxic”.

What about the Activity [2] of the same compound?
Its Activity is “Active”.

What about the Activity [3] of the same compound?
The Activity was “Active”.

With `C/C=C(/C)C(=O)O[C@H]1[C@H](OC(=O)C(C)CC)[C@]2(CO)[C@H](O)[C@H](O)[C@]3(C)C(=CC[C@@H]4[C@@]5(C)CC[C@H](O[C@@H]6O[C@H](C(=O)O)[C@@H](O)[C@H](O[C@@H]7OC[C@H](O)[C@H](O[C@@H]8O[C@@H](C)[C@H](O)[C@@H](O)[C@H]8O)[C@H]7O)[C@H]6O)[C@@](C)(CO)[C@@H]5CC[C@]43C)[C@@H]2CC1(C)C` (stereo not given in full) as the compound, how does the Activity [1] read?
Its Activity is “Non-Toxic”.

What about the fold change (FC) [2] of the same compound?
The fold change (FC) was 2.

And the Activity [3]?
Its Activity is “Active”.

For `C/C=C(/C)C(=O)O[C@H]1[C@H](OC(=O)CC(C)C)[C@]2(CO)[C@H](O)C[C@]3(C)C(=CC[C@@H]4[C@@]5(C)CC[C@H](O[C@@H]6O[C@H](C(=O)O)[C@@H](O)[C@H](O[C@@H]7OC[C@H](O)[C@H](O[C@@H]8O[C@@H](C)[C@H](O)[C@@H](O)[C@H]8O)[C@H]7O)[C@H]6O)[C@@](C)(CO)[C@@H]5CC[C@]43C)[C@@H]2CC1(C)C`, which viability at 24 h, 25 µM [4] is on record?
Its viability at 24 h, 25 µM is 69.7%.

What about the Activity [2] of the same compound?
Its Activity is “Active”.

What about the Activity [3] of the same compound?
Its Activity is “Active”.

For `C/C=C(/C)C(=O)O[C@H]1[C@H](OC(=O)/C(C)=C\C)[C@]2(CO)[C@H](O)[C@H](O)[C@]3(C)C(=CC[C@@H]4[C@@]5(C)CC[C@H](O[C@@H]6O[C@H](C(=O)O)[C@@H](O)[C@H](O[C@@H]7OC[C@H](O)[C@H](O[C@@H]8O[C@@H](C)[C@H](O)[C@@H](O)[C@H]8O)[C@H]7O)[C@H]6O)[C@@](C)(CO)[C@@H]5CC[C@]43C)[C@@H]2CC1(C)C`, which Activity [1] is on record?
Its Activity is “Non-Toxic”.

And the fold change (FC) [2]?
Its fold change (FC) is 4.

And the Activity [3]?
Its Activity is “Active”.

With `C/C=C(/C)C(=O)O[C@H]1[C@H](OC(=O)C(C)CC)[C@]2(CO)[C@H](O)C[C@]3(C)C(=CC[C@@H]4[C@@]5(C)CC[C@H](O[C@@H]6O[C@H](C(=O)O)[C@@H](O)[C@H](O[C@@H]7OC[C@H](O)[C@H](O[C@@H]8O[C@@H](C)[C@H](O)[C@@H](O)[C@H]8O)[C@H]7O)[C@H]6O)[C@@](C)(CO)[C@@H]5CC[C@]43C)[C@@H]2CC1(C)C` (stereo not given in full) as the compound, how does the viability at 24 h, 25 µM [4] read?
Its viability at 24 h, 25 µM is 72.7%.

And the Activity [2]?
Its Activity is “Active”.

What about the Activity [3] of the same compound?
Its Activity is “Active”.

For `C/C=C(/C)C(=O)O[C@H]1[C@H](OC(=O)CC(C)C)[C@]2(CO)[C@H](OC(C)=O)[C@H](OC(C)=O)[C@]3(C)C(=CC[C@@H]4[C@@]5(C)CC[C@H](O[C@@H]6O[C@H](C(=O)O)[C@@H](O)[C@H](O[C@@H]7OC[C@H](O)[C@H](O[C@@H]8O[C@@H](C)[C@H](O)[C@@H](O)[C@H]8O)[C@H]7O)[C@H]6O)[C@@](C)(CO)[C@@H]5CC[C@]43C)[C@@H]2CC1(C)C`, which Activity [1] is on record?
Its Activity is “Non-Toxic”.

What about the Activity [2] of the same compound?
The Activity was “Active”.

And the Activity [3]?
The Activity was “Active”.

For `C/C=C(/C)C(=O)O[C@H]1[C@H](OC(=O)/C(C)=C/C)[C@]2(CO)[C@H](O)[C@H](O)[C@]3(C)C(=CC[C@@H]4[C@@]5(C)CC[C@H](O[C@@H]6O[C@H](C(=O)O)[C@@H](O)[C@H](O[C@@H]7OC[C@H](O)[C@H](O[C@@H]8O[C@@H](C)[C@H](O)[C@@H](O)[C@H]8O)[C@H]7O)[C@H]6O)[C@@](C)(CO)[C@@H]5CC[C@]43C)[C@@H]2CC1(C)C`, which Activity [1] is on record?
The Activity was “Non-Toxic”.

What about the fold change (FC) [2] of the same compound?
Its fold change (FC) is 3.

And the Activity [3]?
Its Activity is “Active”.

With `CCC(C)C(=O)O[C@H]1[C@H](O)C(C)(C)C[C@H]2C3=CC[C@@H]4[C@@]5(C)CC[C@H](O[C@@H]6O[C@H](C(=O)O)[C@@H](O)[C@H](O[C@@H]7OC[C@H](O)[C@H](O[C@@H]8O[C@@H](C)[C@H](O)[C@@H](O)[C@H]8O)[C@H]7O)[C@H]6O)[C@@](C)(CO)[C@@H]5CC[C@@]4(C)[C@]3(C)[C@@H](OC(=O)CC(C)C)[C@@H](O)[C@]21CO` (stereo not given in full) as the compound, how does the Activity [1] read?
Its Activity is “Non-Toxic”.

What about the Activity [2] of the same compound?
Its Activity is “Active”.

And the Activity [3]?
Its Activity is “Active”.

For `C/C=C(/C)C(=O)O[C@H]1[C@H](OC(=O)CC(C)C)[C@]2(CO)[C@H](O)[C@H](O)[C@]3(C)C(=CC[C@@H]4[C@@]5(C)CC[C@H](O[C@@H]6O[C@H](C(=O)O)[C@@H](O)[C@H](O[C@@H]7OC[C@H](O)[C@H](O[C@@H]8O[C@@H](C)[C@H](O)[C@@H](O)[C@H]8O)[C@H]7O)[C@H]6O)[C@@](C)(C=O)[C@@H]5CC[C@]43C)[C@@H]2CC1(C)C`, which Activity [1] is on record?
The Activity was “Non-Toxic”.

And the Activity [2]?
Its Activity is “Active”.

What about the Activity [3] of the same compound?
The Activity was “Active”.

What does the source list for `C/C=C(/C)C(=O)O[C@H]1[C@H](OC(=O)C(C)CC)[C@]2(CO)[C@H](O)[C@H](O)[C@]3(C)C(=CC[C@@H]4[C@@]5(C)CC[C@H](O[C@@H]6O[C@H](C(=O)O)[C@@H](O)[C@H](O[C@@H]7OC[C@H](O)[C@H](O[C@@H]8O[C@@H](C)[C@H](O)[C@@H](O)[C@H]8O)[C@H]7O)[C@H]6O)[C@@](C)(C=O)[C@@H]5CC[C@]43C)[C@@H]2CC1(C)C` (stereo not given in full)?
Activity [1]: Non-Toxic; Activity [2]: Active; Activity [3]: Active
